Data on 25 compounds can be found in PubChem BioAssay AID488902 (Broad Institute, 2010).

What is called AC50 is the concentration at which the activity in the assay is half-maximal.

The source made the active and inactive calls.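 The calls were made as follows: active = rising caspase curve whose AC50 is at most ten times the top dose tested; inconclusive = flat fit between 30 and 70%, or a poor fit; inactive = the rest.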

Test [1] is described as follows: caspase activation in wild-type MEFs, dose response, counter-screen for A1 (Bcl2-A1) inhibitor project, cell-based, wild-type MEF, Caspase-Glo luminescence, dry powder (AID 488902). The conditions noted are these: wild-type MEF caspase activation, Caspase-Glo luminescence, 3 h. In short, it runs like this:
(§1)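 Material – wild-type mouse embryonic fibroblasts, unprimed by A1-BIM, not A1-dependent · Quantity – 2500 cells/well · Buffer or medium – RPMI-1640 plus 10% FBS · Dosing – compound dose series, 100 nL pin transfer · Incubation – compound 3 h at 37 °C, 5% CO2, caspase reagent 1 h · Signal – CaspaseGlo luminescence · Measure – caspase activation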
On the technique in general: A counterscreen serves to expose hits that act by an unwanted route or on another target.

In test [2] the test system is wild-type MEF caspase activation, Caspase-Glo luminescence, 3 h. The test is described as above. In outline:
as §1

Turning to `Cc1ccc(CS(=O)(=O)c2ncc(Cl)c(C(=O)Nc3nnc(C(C)C)s3)n2)cc1`, the caspase activation in test [1] (at 150 µM (top of the series)) is -1.41% (inactive). `Cc1cccc(CS(=O)(=O)c2ncc(Cl)c(C(=O)Nc3nnc(C(C)C)s3)n2)c1`: the caspase activation in test [1] (at 150 µM (top of the series)) was -1.13% (inactive). With `CCSc1nnc(NC(=O)c2nc(S(=O)(=O)Cc3ccc(F)cc3)ncc2Cl)s1`, the caspase activation in test [1] (at 150 µM (top of the series)) was -2.01% (inactive).

Take `CCc1cc2c(=O)c(-c3cnn(-c4ccccc4)c3)c(C)oc2cc1OCC(=O)Nc1cccc(C)c1`: the AC50 in test [2] was 2.93 µM.

`Nc1nc(F)nc2c1ncn2[C@@H]1O[C@H](CO)[C@@H](O)[C@H]1O`: the caspase activation in test [1] (at 150 µM (top of the series)) was -0.43% (inactive). Turning to `COc1cc(CN2CCN(c3cc(C)ccc3C)CC2)ccc1O`, the AC50 in test [2] was > 150 µM (inactive).

In the case of `C=C1[C@@H](C)[C@H]2[C@H](Cc3ccccc3)NC(=O)[C@]23OC(=O)/C=C\[C@H](O)CCC[C@@H](C)C/C=C/[C@H]3[C@@H]1O`, the caspase activation in test [1] (at 150 µM (top of the series)) was 0.465% (inactive).

Take `CCc1nnc(NC(=O)c2nc(S(=O)(=O)Cc3ccccc3)ncc2Cl)s1`: the caspase activation in test [1] (at 150 µM (top of the series)) is -0.316% (inactive).

On to `COc1cccc(C(=O)C(C#N)=C(SC)SC)c1`, for which the caspase activation in test [1] (at 150 µM (top of the series)) is -1.91% (inactive).

For `CC(C)(C)n1nc(-c2ccc(Cl)cc2)c2c(N)ncnc21`, the caspase activation in test [1] (at 150 µM (top of the series)) was 2.53% (inactive).

For `Cc1cc(C(=O)CCl)c(C)n1CCc1ccc(Cl)cc1`, the AC50 in test [2] was 16.3 µM.

As for `Cc1c(CCOC(=O)c2ccc(N3CCOCC3)c([N+](=O)[O-])c2)sc[n+]1CC#N`, the caspase activation in test [1] (at 150 µM (top of the series)) was 0.157% (inactive).

For the compound `C=C1[C@@H](C)[C@H]2[C@H](Cc3ccccc3)NC(=O)[C@]23[C@H](OC(C)=O)/C=C/[C@](C)(O)C(=O)[C@@H](C)C/C=C/[C@H]3[C@@H]1O`, in test [1] (at 150 µM (top of the series)), the caspase activation was -0.119% (inactive). Still for that read-out and setting: under `Cn1c(=NC(=O)CCl)sc2ccccc21` stands 0.0802% (inactive); under `COc1cc(/C=C(/C#N)c2nc3ccccc3[nH]2)ccc1OCC(=O)Nc1ccccc1C(C)C`, 0.773% (inactive). With `CC(=O)OC(C)(C)/C=C/C(=O)[C@](C)(O)C1[C@H](O)C[C@@]2(C)C3CC=C4C(C[C@H](O)C(=O)C4(C)C)[C@]3(C)C(=O)C[C@]12C` (stereo not given in full), in test [1] (at 150 µM (top of the series)), the caspase activation is 0.64% (inactive). On the same count and under the same terms, the result for `O=C(Oc1cccc(/C=N/Nc2nc(Nc3ccccc3)nc(N3CCOCC3)n2)c1)c1ccco1` reads 0.0158% (inactive); that for `C/C1=C/C(=O)O[C@@H]2C[C@@H](CC[C@H](C)/C=C\CC1)O[C@@](O)(C1CSC(=O)N1)C2` (stereo not given in full), 0.912% (inactive).

As for `O=C(CCl)N=c1sccn1Cc1ccccc1Cl`, the caspase activation in test [1] (at 150 µM (top of the series)) was 0.637% (inactive).

Take `CC(=O)N[C@H]1[C@H](O[C@H]2CC[C@@]3(C)C(CC[C@]4(C)C3CC=C3[C@@H]5CC(C)(C)CC[C@]5(C(=O)OC5OCC(O)C(O)C5O)C(O)C[C@]34C)C2(C)C)O[C@H](COC2OCC(O)C(OC3OCC(O)C(O)C3O)C2O)[C@@H](O[C@@H]2O[C@@H](C)[C@H](O)[C@@H](O)[C@H]2O[C@@H]2O[C@@H](C)[C@H](O)[C@@H](O)[C@H]2O)[C@@H]1O` (stereo not given in full): the caspase activation in test [1] (at 135 µM (top of the series)) is -0.32% (inactive). As to `Cc1cccc(NC(=O)/C(C#N)=C/c2cn(CC(=O)NCc3ccco3)c3ccccc23)c1`, the AC50 in test [2] is 4.34 µM. As to `CCOC(=O)CSC1=N/C(=C/c2ccc(-n3cncn3)cc2)C(=O)N1C(C)=O`, the caspase activation in test [1] (at 150 µM (top of the series)) was 2.7% (inactive). As for `COc1ccc(N(C(=O)CCl)C(C(=O)NCCc2ccccc2)c2cccs2)cc1Cl` (stereo not given), in test [2], the AC50 was 15.5 µM.

In the case of `Cc1ccc(Sc2c([N+](=O)[O-])c(=O)n(C)c3ccccc23)cc1`, the caspase activation in test [1] (at 150 µM (top of the series)) was 1.56% (inactive).

For the compound `Cc1c(C=O)c(C=O)c(C)n1Cc1ccccc1`, the caspase activation in test [1] (at 150 µM (top of the series)) is 1.13% (inactive).
